Results pooled from the literature.
Compare with care: the assays were run in different laboratories.
Target: Serine/threonine-protein kinase BRSK1 (BRSK1, Homo sapiens, UniProt Q8TDC3)
Residues used in one study (Q8TDC3 1-778): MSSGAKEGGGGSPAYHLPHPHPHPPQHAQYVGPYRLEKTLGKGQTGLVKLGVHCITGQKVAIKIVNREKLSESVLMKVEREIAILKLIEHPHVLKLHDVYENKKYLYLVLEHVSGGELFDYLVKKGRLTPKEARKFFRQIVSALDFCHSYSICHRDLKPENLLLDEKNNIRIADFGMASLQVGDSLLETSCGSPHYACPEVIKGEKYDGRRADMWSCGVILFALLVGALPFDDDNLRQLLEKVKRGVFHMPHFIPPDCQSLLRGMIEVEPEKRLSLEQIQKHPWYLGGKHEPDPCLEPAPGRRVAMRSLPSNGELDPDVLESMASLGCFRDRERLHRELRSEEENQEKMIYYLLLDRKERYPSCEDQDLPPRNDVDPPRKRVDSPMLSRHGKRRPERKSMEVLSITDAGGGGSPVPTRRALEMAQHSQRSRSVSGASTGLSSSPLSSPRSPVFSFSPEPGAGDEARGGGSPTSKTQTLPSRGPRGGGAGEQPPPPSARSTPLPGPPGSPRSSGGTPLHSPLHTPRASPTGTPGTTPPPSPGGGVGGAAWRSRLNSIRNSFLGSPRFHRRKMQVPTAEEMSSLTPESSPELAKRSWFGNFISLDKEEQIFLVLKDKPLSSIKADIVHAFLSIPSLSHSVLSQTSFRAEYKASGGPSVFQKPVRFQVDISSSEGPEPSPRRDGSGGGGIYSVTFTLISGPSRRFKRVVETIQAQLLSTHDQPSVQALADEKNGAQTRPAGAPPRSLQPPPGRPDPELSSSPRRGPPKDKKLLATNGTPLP

COc1cc(/C=C/C(=O)CC(=O)/C=C/c2ccc(O)c(OC)c2)ccc1O — activity vs control (enzyme activity, inhibitor; 1 µM): 92%
CCc1ccccc1C(=O)Nc1n[nH]c2c(C)c(F)c(C3C(C#N)=C(C)N(C)C(C)=C3C#N)cc12 — remaining binding (cell-free assay, competition with immobilised ligand; 1 µM): 55%
CCN(CC)CCNC(=O)c1c(C)[nH]c(/C=C2\C(=O)Nc3ccc(F)cc32)c1C — inhibition (enzyme activity, inhibitor; 0.3 µM): 27%
Cc1cc(NC(=O)c2cccc3cc(-c4cccc5[nH]nc(N)c45)ccc23)ccc1F — activity vs control (enzyme activity, inhibitor; 0.1 µM): 123%
O=C(Nc1cnn(-c2csc(C(=O)NC3COC3)c2)c1)Nc1c(F)cccc1Cl — remaining activity (enzyme activity, inhibitor; 5 µM): 99.4%
FC(F)(F)Oc1cccc(-c2cnc3ccc(-c4ccncc4)nn23)c1 — activity vs control (enzyme activity, inhibitor, radiometric; 5 µM): 82%
CN([C@@H]1CCc2c(CC(=O)O)c3ccccc3n2C1)S(=O)(=O)c1ccc(F)cc1 — remaining binding (cell-free assay, competition with immobilised ligand; 1 µM): 100%
CNC(=O)c1cc(Oc2ccc(NC(=O)Nc3ccc(Cl)c(C(F)(F)F)c3)cc2)ccn1 — inhibition (enzyme activity, inhibitor; 0.3 µM): 17%
CN1CC(Oc2cnc(C#N)cc2-c2ccn3nc(NC(=O)C4CC4)cc3c2)C1 — inhibition (enzyme activity, inhibitor; 1 µM): 6%
CN(C)C(=O)Cn1cc(-c2nc(C3(c4ccc(-c5cnc(N)nc5)cc4)CC3)no2)cn1 — remaining binding (cell-free assay, competition with immobilised ligand; 1 µM): 93%
Oc1cccc(-c2nc(N3CCOCC3)c3oc4ncccc4c3n2)c1 — remaining activity (enzyme activity, inhibitor; 10 µM): 109%
Cc1nc(Cc2cccc(C(F)(F)F)c2)sc1-c1ccc(C(N)=O)nc1 — remaining binding (cell-free assay, competition with immobilised ligand; 1 µM): 100%
O=C1NC(=O)c2cc(Nc3ccc(F)cc3)c(Nc3ccc(F)cc3)cc21 — remaining signal (cell-free assay; 0.5 µM): 94.3%
Cc1ccc(Nc2nccc(N(C)c3ccc4c(C)n(C)nc4c3)n2)cc1S(N)(=O)=O — inhibition (enzyme activity, inhibitor; 10 µM): 36%
CCN(CC)c1ccc(C2=NNC(=O)CC2C)cc1[N+](=O)[O-] (stereo not drawn) — remaining activity (enzyme activity, inhibitor; 10 µM): 131%
COc1cc(Nc2cnc(C#N)c(O[C@H](C)CN(C)C)n2)ncc1-c1cnn(C)c1 — remaining activity (enzyme activity, inhibitor, radiometric; 10 µM): 53%
Cc1sc(C(=O)NC2COC2)cc1-n1cc(NC(=O)Nc2c(F)cccc2Cl)cn1 — remaining activity (enzyme activity, inhibitor; 10 µM): 87.8%
CC(=O)N1CCC(c2ccc(C(=O)NC(=N)N)cc2C(F)(F)F)CC1 — remaining binding (cell-free assay, competition with immobilised ligand; 1 µM): 87%
FC(F)c1nc2ccccc2n1-c1nc(N2CCOCC2)nc(N2CCOCC2)n1 — remaining activity (enzyme activity, inhibitor; 10 µM): 161%
Cc1ccc(C(=O)Nc2ccc(CN3CCN(C)CC3)c(C(F)(F)F)c2)cc1C#Cc1cnc2cccnn12 — remaining activity (enzyme activity, inhibitor; 23.5 nM): 83%
O=C(Nc1cccnn1)N1CCC(=Cc2cccc(Oc3ccc(C(F)(F)F)cn3)c2)CC1 — remaining binding (cell-free assay, competition with immobilised ligand; 1 µM): 73%
N#CCCc1ccc2c(c1)-c1[nH]c3ccc([N+](=O)[O-])cc3c1CC(=O)N2 — remaining signal (cell-free assay; 0.5 µM): 46.8%
NS(=O)(=O)c1cc(NC(=O)Cc2ccccc2)ccc1Oc1cccc(Cl)c1 — remaining binding (cell-free assay, competition with immobilised ligand; 1 µM): 91%
COc1cc2ncnc(Nc3ccc(Oc4ccccc4)cc3C)c2cc1OC — inhibition (enzyme activity, inhibitor; 1 µM): 1%
CC(C)(O)c1cncc(-c2nc3ccc(F)cc3n2C2CC2)c1 — remaining binding (cell-free assay, competition with immobilised ligand; 1 µM): 100%
CC(C)(C)c1nc(-c2cccc(NS(=O)(=O)c3c(F)cccc3F)c2F)c(-c2ccnc(N)n2)s1 — remaining activity (enzyme activity, inhibitor, radiometric; 1 µM): 105%
O=C1Nc2ccc(Cl)cc2C1=Cc1cc(Cl)c(O)c(Cl)c1 — remaining signal (cell-free assay; 0.5 µM): 81.3%
